Measurements from different studies.
Lines come from different studies, so protocols differ. Values after ≈ are worked out from the molar mass of the structure shown.

With `CC[C@@]1(O)C(=O)OCc2c1cc1n(c2=O)Cc2cc3ccccc3nc2-1` the IC50 was 31.6 µM (LS174T; cell growth or viability, MTT; 48 h).
For `N.N.[Cl][Pt][Cl]`, the IC50 was 14.2 µM (HaCaT; cell growth or viability, MTT; 48 h).
For `Oc1c(Br)cc(Br)cc1-c1[nH]c(Br)c(Br)c1Br`, the MIC was 0.01 µM (Bacillus subtilis; microbial growth; ATCC6051).
The MIC of `OC(Cn1cncn1)(Cn1cncn1)c1ccc(F)cc1F` is reported as 2 µg/mL (Nakaseomyces glabratus; microbial growth, broth dilution; ATCC2001).
`COc1ccc(-c2[nH]c3c(C)c(C)ccc3c2C(=O)c2cc(OC)c(OC)c(OC)c2)cc1O` gave an IC50 of greater than 20 µM (tubulin polymerisation, inhibitor, absorbance).
`O=C/C=C/c1ccccc1` has an MFC of 200 µg/mL (≈ 1510 µM) (Cryptococcus neoformans; microbial killing, broth dilution; clinical isolate).
The MIC of `Oc1c(Cl)cc(Cl)cc1-c1[nH]c(Cl)c(Cl)c1Cl` is reported as 0.04 µM (Bacillus subtilis; microbial growth; ATCC6051).
The IC50 of `COc1ccc(-c2[nH]c3c(OC)c(OC)c(OC)cc3c2C(=O)c2cc(OC)c(OC)c(OC)c2)cc1O` is reported as greater than 20 µM (tubulin polymerisation, inhibitor, absorbance).
